ChEMBL document CHEMBL3853321, “Optimization of Platelet-Derived Growth Factor Receptor (PDGFR) Inhibitors for Duration of Action, as an Inhaled Therapy for Lung Remodeling in Pulmonary Arterial Hypertension” (J Med Chem, 2016)
Converted amounts (≈) assume the structure as drawn. The source made the active and inactive calls. No cut-off for these calls is given here.

Assays:
[1] = Drug uptake in blood of rat monocrotaline model of pulmonary arterial hypertension at 100 mg/kg, po; type: ADME, organism-based; details: in vivo, read-out: Drug uptake
[2] = tested on: Rattus norvegicus; test: Anti-remodeling activity in rat monocrotaline model of pulmonary arterial hypertension assessed as reduction in MCT-induced muscularization of small blood vessels in lung at 100 mg/kg, po administered once daily for 7 days by histological analysis
[3] = Drug uptake in rat lung at 0.1 mg/kg, it at 7 hrs; type: ADME, organism-based; details: inhaled or intranasal, read-out: Drug uptake
Procedure, shortened: (§1)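 Single intratracheal dose as a solution in 10% PEG200/[…] D5W vehicle; compound concentration measured in lung tissue at 7 h or 24 h after dosing.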

[4] = Drug uptake in rat lung at 0.4 mg/kg, it at 24 hrs; type: ADME, organism-based; details: inhaled or intranasal, read-out: Drug uptake; procedure, shortened: as §1
[5] = tested on: Rattus norvegicus; test: In vivo receptor occupancy at PDGFR-beta kinase domain in rat lung at 0.1 mg/kg, it measured after 7 hrs by immunoprecipitation assay; type: functional
[6] = Solubility of the compound using 10%PEG200/[…]D5W by high-throughput assay; type: physicochemical
Procedure, shortened: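 Solubility determined in the intratracheal dosing vehicle, 10% PEG200/[…] D5W.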

[7] = tested on: Rattus norvegicus; test: In vivo receptor occupancy at PDGFR-beta kinase domain in rat lung at 0.4 mg/kg, it measured after 7 hrs by immunoprecipitation assay; type: functional
[8] = Transcellular permeability of the compound by PAMPA; type: ADME
[9] = Drug uptake in rat lung at 0.4 mg/kg, it at 7 hrs; type: ADME, organism-based; details: inhaled or intranasal, read-out: Drug uptake; procedure, shortened: as §1
[10] = tested on: Rattus norvegicus; test: In vivo receptor occupancy at PDGFR-beta kinase domain in rat lung at 0.4 mg/kg, it measured after 24 hrs by immunoprecipitation assay; type: functional
[11] = Drug uptake in rat lung at 1 mg/kg, it at 7 hrs; type: ADME, organism-based; details: inhaled or intranasal, read-out: Drug uptake; procedure, shortened: as §1
[12] = tested on: Rattus norvegicus; test: In vivo receptor occupancy at PDGFR-beta kinase domain in rat lung at 1 mg/kg, it measured after 7 hrs by immunoprecipitation assay; type: functional
[13] = Drug uptake in rat lung at 0.1 mg/kg, it at 24 hrs; type: ADME, organism-based; details: inhaled or intranasal, read-out: Drug uptake; procedure, shortened: as §1
[14] = tested on: Rattus norvegicus; test: In vivo receptor occupancy at PDGFR-beta kinase domain in rat lung at 0.1 mg/kg, it measured after 24 hrs by immunoprecipitation assay; type: functional
[15] = target: Voltage-gated inwardly rectifying potassium channel KCNH2 (Homo sapiens, UniProt Q12809); test: Inhibition of human ERG
Voltage-gated inwardly rectifying potassium channel KCNH2, sequence (Q12809 whole entry): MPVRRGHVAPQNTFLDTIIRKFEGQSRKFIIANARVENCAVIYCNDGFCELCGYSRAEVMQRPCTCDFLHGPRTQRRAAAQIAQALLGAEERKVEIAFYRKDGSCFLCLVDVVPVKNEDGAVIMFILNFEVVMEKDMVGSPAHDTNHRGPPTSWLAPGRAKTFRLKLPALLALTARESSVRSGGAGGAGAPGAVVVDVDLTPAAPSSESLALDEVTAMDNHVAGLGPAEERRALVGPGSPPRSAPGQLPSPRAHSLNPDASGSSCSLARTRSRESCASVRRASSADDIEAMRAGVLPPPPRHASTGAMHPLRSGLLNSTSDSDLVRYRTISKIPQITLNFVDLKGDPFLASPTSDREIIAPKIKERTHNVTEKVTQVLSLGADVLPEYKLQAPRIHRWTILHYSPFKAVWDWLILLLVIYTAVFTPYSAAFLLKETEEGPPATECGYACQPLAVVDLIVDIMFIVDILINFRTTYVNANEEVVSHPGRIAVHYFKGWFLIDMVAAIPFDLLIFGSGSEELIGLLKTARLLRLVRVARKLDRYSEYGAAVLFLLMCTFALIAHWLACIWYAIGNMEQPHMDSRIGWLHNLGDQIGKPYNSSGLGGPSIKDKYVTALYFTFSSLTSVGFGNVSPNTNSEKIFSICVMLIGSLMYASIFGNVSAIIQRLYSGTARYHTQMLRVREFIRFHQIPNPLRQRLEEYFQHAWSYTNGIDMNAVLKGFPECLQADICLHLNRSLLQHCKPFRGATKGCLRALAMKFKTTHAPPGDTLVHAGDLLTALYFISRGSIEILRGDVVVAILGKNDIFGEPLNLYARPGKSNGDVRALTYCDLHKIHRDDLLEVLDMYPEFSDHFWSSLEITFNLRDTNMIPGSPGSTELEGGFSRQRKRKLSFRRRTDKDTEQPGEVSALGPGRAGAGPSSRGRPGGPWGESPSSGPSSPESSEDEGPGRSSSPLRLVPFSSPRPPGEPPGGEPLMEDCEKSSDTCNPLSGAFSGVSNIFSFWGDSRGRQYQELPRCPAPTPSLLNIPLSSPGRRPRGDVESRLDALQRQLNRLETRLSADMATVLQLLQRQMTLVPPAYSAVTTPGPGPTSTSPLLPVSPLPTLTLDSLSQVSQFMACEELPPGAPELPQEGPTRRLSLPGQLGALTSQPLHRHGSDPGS

[16] = Drug uptake in blood of rat monocrotaline model of pulmonary arterial hypertension at 0.03 mg/kg, it; type: ADME, organism-based; details: in vivo, inhaled_or_intranasal, read-out: Drug uptake
[17] = target: T1, Muscarinic acetylcholine receptor M1 (Homo sapiens, UniProt P11229); test: Inhibition of M1 receptor (unknown origin)
T1 sequence (P11229 whole entry): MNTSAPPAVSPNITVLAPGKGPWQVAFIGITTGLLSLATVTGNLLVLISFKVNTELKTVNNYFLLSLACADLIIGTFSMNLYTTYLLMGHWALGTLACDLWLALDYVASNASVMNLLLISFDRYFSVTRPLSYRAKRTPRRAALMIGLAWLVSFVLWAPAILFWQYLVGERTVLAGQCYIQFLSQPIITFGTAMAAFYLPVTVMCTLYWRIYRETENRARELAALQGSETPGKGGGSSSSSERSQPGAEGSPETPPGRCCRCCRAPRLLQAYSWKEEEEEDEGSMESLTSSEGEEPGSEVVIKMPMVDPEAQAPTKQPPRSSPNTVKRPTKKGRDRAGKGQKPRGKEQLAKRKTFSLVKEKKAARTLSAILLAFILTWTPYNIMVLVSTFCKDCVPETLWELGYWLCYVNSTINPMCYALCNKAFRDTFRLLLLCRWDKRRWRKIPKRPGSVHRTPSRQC

[18] = tested on: Rattus norvegicus; test: Anti-remodeling activity in rat monocrotaline model of pulmonary arterial hypertension assessed as reduction in MCT-induced muscularization of small blood vessels in lung at 0.03 mg/kg, it administered twice daily for 7 days by histological analysis relative to control; type: functional; set-up: scale not given: the % may be the effect or the level left
Procedure, shortened: (§2)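 Rats given monocrotaline two weeks beforehand so pathology develops; compound then given intratracheally twice daily for seven days (therapeutic mode). Read-out: percentage of fully muscularized small pulmonary vessels; group values given as mean with SEM.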

[19] = Drug uptake in blood of rat monocrotaline model of pulmonary arterial hypertension at 0.01 mg/kg, it; type: ADME, organism-based; details: in vivo, inhaled_or_intranasal, read-out: Drug uptake
[20] = Half life in rat; type: ADME; details: in vivo
[21] = tested on: Rattus norvegicus; test: Anti-remodeling activity in it dosed rat monocrotaline model of pulmonary arterial hypertension assessed as reduction in MCT-induced muscularization of small blood vessels in lung administered twice daily for 7 days by histological analysis; type: functional; details: 168 h, read-out: MED; procedure, shortened: as §2
[22] = Drug uptake in blood of rat monocrotaline model of pulmonary arterial hypertension at 0.1 mg/kg, it; type: ADME, organism-based; details: in vivo, inhaled_or_intranasal, read-out: Drug uptake
[23] = Oral bioavailability in it dosed rat; type: ADME, organism-based; details: in vivo
[24] = target: Histamine H3 receptor (Homo sapiens, UniProt Q9Y5N1); test: Inhibition of H3 receptor (unknown origin)
Histamine H3 receptor, sequence (Q9Y5N1 whole entry, the tested form may be a part): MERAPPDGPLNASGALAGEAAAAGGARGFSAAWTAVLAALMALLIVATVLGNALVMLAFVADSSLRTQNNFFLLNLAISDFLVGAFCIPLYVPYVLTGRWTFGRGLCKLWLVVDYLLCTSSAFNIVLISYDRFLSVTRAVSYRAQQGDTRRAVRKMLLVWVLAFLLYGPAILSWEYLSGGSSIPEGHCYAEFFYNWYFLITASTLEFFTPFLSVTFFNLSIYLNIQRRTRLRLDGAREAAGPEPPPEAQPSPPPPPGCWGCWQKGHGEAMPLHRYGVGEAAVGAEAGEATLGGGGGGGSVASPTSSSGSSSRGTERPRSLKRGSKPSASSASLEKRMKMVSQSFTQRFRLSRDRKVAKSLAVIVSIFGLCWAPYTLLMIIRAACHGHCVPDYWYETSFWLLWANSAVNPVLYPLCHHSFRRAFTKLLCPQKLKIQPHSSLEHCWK

[25] = target: Platelet-derived growth factor receptor alpha (Homo sapiens, UniProt P16234); test: Inhibition of PDGFRalpha kinase domain (unknown origin) assessed as reduction in probe peptide substrate phosphorylation by capillary electrophoresis
Platelet-derived growth factor receptor alpha, sequence (P16234 whole entry, the tested form may be a part): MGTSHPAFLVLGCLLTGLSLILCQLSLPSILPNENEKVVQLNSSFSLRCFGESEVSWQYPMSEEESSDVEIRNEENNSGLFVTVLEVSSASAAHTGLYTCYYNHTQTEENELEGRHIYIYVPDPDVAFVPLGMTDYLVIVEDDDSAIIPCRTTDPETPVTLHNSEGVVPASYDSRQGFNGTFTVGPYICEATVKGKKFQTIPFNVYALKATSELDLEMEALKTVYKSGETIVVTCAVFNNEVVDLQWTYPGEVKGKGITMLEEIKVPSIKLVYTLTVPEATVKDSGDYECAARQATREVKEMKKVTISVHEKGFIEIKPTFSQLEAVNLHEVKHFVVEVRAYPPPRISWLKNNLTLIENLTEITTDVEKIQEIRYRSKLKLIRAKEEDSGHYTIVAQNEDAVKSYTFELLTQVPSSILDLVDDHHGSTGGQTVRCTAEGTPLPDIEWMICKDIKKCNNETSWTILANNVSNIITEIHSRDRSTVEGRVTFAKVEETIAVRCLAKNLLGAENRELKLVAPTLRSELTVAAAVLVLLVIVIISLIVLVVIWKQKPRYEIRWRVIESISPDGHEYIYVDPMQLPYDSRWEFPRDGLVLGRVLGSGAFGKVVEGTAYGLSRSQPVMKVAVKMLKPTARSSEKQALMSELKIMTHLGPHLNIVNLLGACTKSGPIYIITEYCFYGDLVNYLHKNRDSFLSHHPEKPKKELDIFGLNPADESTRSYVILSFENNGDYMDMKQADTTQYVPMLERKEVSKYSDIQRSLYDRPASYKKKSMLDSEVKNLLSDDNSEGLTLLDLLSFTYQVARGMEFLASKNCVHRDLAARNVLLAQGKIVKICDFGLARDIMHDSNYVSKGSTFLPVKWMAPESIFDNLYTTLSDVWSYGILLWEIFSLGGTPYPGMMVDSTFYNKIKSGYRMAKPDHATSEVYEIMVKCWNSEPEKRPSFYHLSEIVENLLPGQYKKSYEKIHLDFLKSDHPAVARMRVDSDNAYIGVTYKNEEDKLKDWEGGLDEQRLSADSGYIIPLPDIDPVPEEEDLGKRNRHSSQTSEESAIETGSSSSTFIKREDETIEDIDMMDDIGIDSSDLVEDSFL

Cc1ccc(NC(=O)c2ccc(CN3CCN(C)CC3)cc2)cc1Nc1nccc(-c2cccnc2)n1 [IMATINIB]
concentration [1]: 306000 nM | Activity [2]: Active

CN1CCN(c2ccccc2CNC(=O)c2ccc(F)c(NC(=O)c3cnc4cc(-c5ccnn5C)ccn34)c2)CC1
concentration at 7 h [3]: 687 nM | concentration at 24 h [4]: 60 nM | Occ [5]: 54% | solubility [6]: 770 µg/mL (≈ 1360 µM) | Occ [7]: 70% | permeability [8]: 4.8% | concentration at 7 h [9]: 687 nM | Occ [10]: 9%

Cn1nccc1-c1ccn2c(C(=O)Nc3cc(C(=O)NCc4ccc(F)c(F)c4)ccc3F)cnc2c1
concentration at 7 h [11]: 276000 nM | solubility [6]: < 10 µg/mL | permeability [8]: 11% | Occ [12]: 27%

CN1CCN(c2ccccc2CNC(=O)c2ccc(F)c(NC(=O)c3cnc4ccccn34)c2)CC1
permeability [8]: 83.1%

Cn1cc(-c2ccn3c(C(=O)Nc4cc(C(=O)NCCN5CCCC5(C)C)ccc4F)cnc3c2)cn1
concentration at 7 h [3]: 1030 nM | Occ [5]: 82% | solubility [6]: > 1000 µg/mL | permeability [8]: 0.7% | concentration at 24 h [13]: 420 nM | Occ [14]: 51%

Cn1nccc1-c1ccn2c(C(=O)Nc3cc(C(=O)NCCN4CCCC4(C)C)ccc3F)cnc2c1
permeability [8]: 0.6%

C[C@@H]1CCC[C@H](C)N1CCNC(=O)c1ccc(F)c(NC(=O)c2cnc3cc(-c4ccnn4C)ccn23)c1
concentration at 7 h [3]: 302 nM | Occ [5]: 75% | solubility [6]: 590 µg/mL (≈ 1140 µM) | permeability [8]: 5.4% | concentration at 24 h [13]: 44 nM | Occ [14]: 0%

CN1CCN(c2ccccc2CNC(=O)c2ccc(F)c(NC(=O)c3cnn4cc(-c5ccnn5C)ccc34)c2)CC1
solubility [6]: > 1000 µg/mL | Occ [7]: 29% | permeability [8]: 70% | concentration at 7 h [9]: 221 nM

Cn1nccc1-c1ccn2c(C(=O)Nc3cc(C(=O)NCC4CCC(C)(C)O4)ccc3F)cnc2c1 (centres undefined)
permeability [8]: 81%

Cc1ncc(C(=O)NCCN2CCCC2(C)C)cc1NC(=O)c1cnn2cc(-c3cnn(C)c3)ccc12
concentration at 7 h [3]: 1300 nM | IC50 [15]: > 30 µM | concentration [16]: 750 nM | Occ [5]: 88% | IC50 [17]: 5 µM | Activity [18]: 14.3% | solubility [6]: > 1000 µg/mL | concentration [19]: 210 nM | permeability [8]: 4.7% | concentration at 24 h [13]: 680 nM | half-life [20]: 14 h | Occ [14]: 81% | minimal effective dose [21]: 0.03 mg/kg | concentration [22]: 1900 nM | bioavailability [23]: 90% | IC50 [24]: 5 µM

CN1CCN(c2ccccc2CNC(=O)c2ccc(F)c(NC(=O)c3cnc4cc(-c5cc[nH]n5)ccn34)c2)CC1
permeability [8]: 0% | IC50 [25]: < 0.0001 µM

CN(CCNC(=O)c1ccc(F)c(NC(=O)c2cnc3cc(-c4ccnn4C)ccn23)c1)C(C)(C)C
permeability [8]: 0%

CN1CCN(c2ccccc2CNC(=O)c2ccc(F)c(NC(=O)c3cnc4cc(-c5cnn(C)c5)ccn34)c2)CC1
permeability [8]: 26.3%

CCN(CCNC(=O)c1ccc(F)c(NC(=O)c2cnc3cc(-c4ccnn4C)ccn23)c1)C(C)(C)C
permeability [8]: 23%

Cc1ncc(C(=O)NCc2ccccc2N2CCN(C)CC2)cc1NC(=O)c1cnn2cc(-c3ccnn3C)ccc12
solubility [6]: > 1000 µg/mL | Occ [7]: 83% | permeability [8]: 17% | concentration at 7 h [9]: 3950 nM

CN1CCN(c2ccccc2CNC(=O)c2ccc(F)c(NC(=O)c3cnc4cc(-c5cccnc5)ccn34)c2)CC1
permeability [8]: 23%
